PfG6PD inh: PfG6PD enzyme inhibitors, primary screen, biochemical, fluorescence intensity, uHTS; AID 504690, 2011; 350,000 tested, 0.78% active; inhibition, % at 20 µM; PfGluPho enzyme, NADPH resazurin-diaphorase fluorescence; glucose-6-phosphate dehydrogenase-6-phosphogluconolactonase (Plasmodium falciparum 3D7);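 active means inhibition reaching at least a set limit at 20 µM in the primary screen, cut at about 59% in these data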;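 further: 0% = DMSO wells with substrate and 100% = DMSO wells lacking glucose-6-phosphate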
HKDC1 inhibitor: HKDC1 hexokinase inhibitors, primary screen, biochemical, fluorescence, uHTS; AID 493160, 2011; Q2TB90; recombinant HKDC1, G6PDH/diaphorase resazurin coupled fluorescence; 340,000 tested, 0.16% active; inhibition, % at 20 µM;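 active means inhibition above about 35% when tested at 20 µM, limit read from the data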;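 further: plate controls were DMSO wells with enzyme for no effect and DMSO wells lacking enzyme for full effect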
Target sequence (Q2TB90 whole entry, looked up): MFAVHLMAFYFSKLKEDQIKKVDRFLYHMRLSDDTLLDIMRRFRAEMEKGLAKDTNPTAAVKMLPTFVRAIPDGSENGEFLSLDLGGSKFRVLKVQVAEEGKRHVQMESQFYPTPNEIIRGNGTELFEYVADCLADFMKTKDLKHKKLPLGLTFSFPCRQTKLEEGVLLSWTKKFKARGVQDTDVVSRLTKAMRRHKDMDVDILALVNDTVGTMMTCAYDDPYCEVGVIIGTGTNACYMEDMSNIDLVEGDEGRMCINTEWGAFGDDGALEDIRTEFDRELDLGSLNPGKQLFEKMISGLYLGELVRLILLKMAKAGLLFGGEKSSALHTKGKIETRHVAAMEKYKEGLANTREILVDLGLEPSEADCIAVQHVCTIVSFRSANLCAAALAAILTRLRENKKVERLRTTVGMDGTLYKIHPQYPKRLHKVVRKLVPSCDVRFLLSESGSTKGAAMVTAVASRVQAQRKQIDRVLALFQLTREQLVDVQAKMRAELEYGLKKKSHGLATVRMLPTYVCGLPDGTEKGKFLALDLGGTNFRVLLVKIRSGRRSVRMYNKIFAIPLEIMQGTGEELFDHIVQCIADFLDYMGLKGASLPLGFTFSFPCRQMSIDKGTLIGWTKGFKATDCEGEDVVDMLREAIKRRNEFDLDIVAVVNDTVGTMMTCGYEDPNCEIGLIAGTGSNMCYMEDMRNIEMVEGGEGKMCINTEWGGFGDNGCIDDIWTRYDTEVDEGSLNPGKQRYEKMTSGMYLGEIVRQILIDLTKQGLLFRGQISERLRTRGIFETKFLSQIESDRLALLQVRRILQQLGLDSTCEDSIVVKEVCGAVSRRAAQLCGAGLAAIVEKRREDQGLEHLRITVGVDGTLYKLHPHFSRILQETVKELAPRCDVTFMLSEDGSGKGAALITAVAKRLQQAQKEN
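Material – in-house recombinant HK5 (HKDC1) enzyme · Quantity – HKDC1 at 5 µg/mL · Buffer or medium – pH 8.0 Tris buffer with 10 mM MgCl2 · Reagent – glucose with 1 mM ATP · Dosing – single 20 µM dose · Times – reaction time 90 min, room temperature, protected from light · Technique – resorufin fluorescence at 613 nm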
G6PDH CS: L. mesenteroides G6PDH inhibitors, counter-screen for G6PDH-coupled screening assays, biochemical, Leuconostoc mesenteroides enzyme; AID 1020, 2008; Purified L. mesenteroides G6PDH, diaphorase/resazurin coupled fluorescence, 45 min; glucose-6-phosphate dehydrogenase [Leuconostoc mesenteroides]; 200,000 tested, 0.12% active; inhibition, % at 5 µM; in the data active means inhibition above about 50%
Diaphorase act: compounds boosting diaphorase resazurin reduction – biochemical, uHTS, resorufin fluorescence, counter-screen for diaphorase-coupled primary assays, primary screen; Diaphorase/resazurin coupled assay, 16 min; stronger effect = higher value; 1 = vehicle wells, 0 = NADH-free wells; activation factor at 20 µM; 190,000 tested, 0.005% active; AID 1229, 2008;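 active means diaphorase activity raised at least twofold by the compound at 20 µM; inactive means activation factor below 2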
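Assay system: Purified diaphorase enzyme from Clostridium kluyveri | Amount: Enzyme 0.07 U/mL final | Dosing: Compound 20 µM once, DMSO 1% | Timing: 16 min reaction at room temperature | Detection: Fluorescence, excitation 544 nm and emission 590 nm | Evaluation: Higher resorufin formation from activation or reduction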
Diaphorase inh: diaphorase inhibitors and chemical oxidizers, primary screen, counter-screen for diaphorase-coupled primary assays, biochemical, uHTS, resorufin fluorescence; diaphorase resazurin-to-resorufin fluorescence, NADH, 16 min; bacterial (C. kluyveri) enzyme, not human; AID 1217, 2008; 190,000 tested, 0.69% active; inhibition, % at 20 µM;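 active means primary screen inhibition at 20 µM above a set limit, cut at about 50% in these data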;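 further: plate controls were DMSO with full reaction for no effect and wells lacking NADH for full effect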
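controls = No-NADH positive control and DMSO neutral control | system = Clostridium kluyveri diaphorase enzyme | timing = reaction incubation of 16 min at room temperature | signal = resorufin fluorescence 544/590 nm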
PfGluPho conf: PfG6PD inhibitors, hit retest, confirmation, biochemical, fluorescence intensity, single concentration. AID 504753, 2011. recombinant PfGluPho, NADPH-diaphorase-resazurin fluorescence. 2,400 tested, 34% active. inhibition, % at 20 µM. shares compounds with PfG6PD inh;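 active means inhibition of at least 50% at 20 µM in any single replicate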;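 further: 0% = DMSO with substrate and 100% = DMSO lacking glucose-6-phosphate substrate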
Diaphorase 10uM: diaphorase inhibitors and chemical oxidizers, confirmation, counter-screen for P. falciparum G6PD inhibitor project, biochemical, fluorescence intensity, 10 µM NADPH; diaphorase-coupled resazurin reduction, NADPH 10 uM; shares compounds with PfG6PD inh; 820 tested, 39% active; inhibition, % at 20 µM;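 active means average inhibition reaching 50% or more with the compound at 20 µM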;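 further: resorufin red fluorescence formed as diaphorase reduces resazurin using NADPH; 0% = DMSO with enzyme and 100% = DMSO without enzyme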
Diaphorase 30uM: diaphorase inhibitors and chemical oxidizers, confirmation, counter-screen for P. falciparum G6PD inhibitor project, biochemical, fluorescence intensity, 30 µM NADPH | shares compounds with PfG6PD inh | Diaphorase/resazurin coupled assay, resorufin fluorescence | inhibition, % at 20 µM | 820 tested, 29% active;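 active means inhibition averaging 50% or more, tested at 20 µM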;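 further: 0% = DMSO with enzyme and 100% = DMSO wells lacking diaphorase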
* hit, by the source's call; nt = not tested or not shown. The list is not random: actives were taken first. Their share in the collection is about 1.3%.

SMILES | PfG6PD inh | HKDC1 inhibitor | G6PDH CS | Diaphorase act | Diaphorase inh | PfGluPho conf | others
COc1cc2c(c(Br)c1N)-c1cc(Br)c(N)cc1C2=O | -6 | nt | nt | nt | nt | nt
COc1ccccc1C(=O)NC(=O)CSc1nc(C)cs1 | 4 | -2 | nt | nt | nt | nt
Cc1cccc(Sc2ccc([N+](=O)[O-])cc2[N+](=O)[O-])n1 | 64* | -1 | -4 | 1 | 4 | 20
CC(C)NCC(O)c1ccc(NS(C)(=O)=O)cc1 (stereo not drawn) | -13 | -1 | 7 | 1 | 0 | nt
N#C/C(=C/c1ccc(N2CCOCC2)o1)c1ccc(Cl)cc1 | 78* | -4 | -7 | 1 | 5 | 12
CC1(OC(=O)C2CCCC2)C(=O)C=C2C=C(c3ccsc3)N(Cc3ccc4c(c3)OCO4)C=C2C1=O (stereo not drawn) | 61* | 27 | nt | nt | nt | 53* | Diaphorase 10uM=8;Diaphorase 30uM=3
O=c1[nH]c2ccc(NS(=O)(=O)c3ccc4ccccc4c3)cc2[nH]1 | 42 | 5 | 4 | 0.9 | 11 | nt
COc1ccc(Br)cc1/C=N/NC(=O)CNC(=O)C1COc2ccccc2O1 (stereo not drawn) | 119* | 12 | nt | nt | nt | 103* | Diaphorase 10uM=97*;Diaphorase 30uM=77*
COC(=O)c1cc(C(=O)OCC(=O)Nc2ccc(N3CCOCC3)cc2)cc([N+](=O)[O-])c1 | -1 | 0 | nt | nt | nt | nt
CCCCCNS(=O)(=O)c1cc2c3c(c1)CCC(=O)N3CCC2 | 1 | -7 | nt | nt | nt | nt
COc1ccc(/C=C2\N=C(SC)SC2=O)cc1OC | 0 | 3 | 4 | 0.9 | 14 | nt
Cn1c(=O)n(Cc2ccccc2Cl)c(=O)c2c1[nH]c(=S)n2C | 60* | -5 | nt | nt | nt | 33
CN(NS(=O)(=O)c1ccc([N+](=O)[O-])cc1)c1ccccc1 | 82* | nt | nt | nt | nt | 55* | Diaphorase 10uM=91*;Diaphorase 30uM=85*
COc1ccc(-c2cn3cc(C)ccc3n2)cc1OC | 61* | -1 | -15 | 1 | -2 | 43
O=C(CNc1ccc2c(c1)OCO2)N/N=C\c1cn(Cc2ccc(F)cc2)c2ccccc12 | nt | nt | 3 | 1 | 4 | nt
O=[N+]([O-])c1c(NCCCO)cc(Sc2nc3ccccc3s2)c2nonc12 | 77* | 11 | 51* | 0.3 | 71* | 54* | Diaphorase 10uM=-2;Diaphorase 30uM=-2
CCCc1nnc(NC(=O)CCC(=O)N2CCN(c3ccccc3)CC2)s1 | -4 | 1 | nt | nt | nt | nt
[O-]/[N+](=C\c1ccncc1)c1ccccc1 | 74* | -4 | 9 | 0.8 | 17 | 52* | Diaphorase 10uM=35;Diaphorase 30uM=9
O=C(Nc1cc(S(=O)(=O)N2CCOCC2)ccc1N1CCCC1)c1ccc2c(c1)S(=O)(=O)c1ccccc1C2=O | 74* | -12 | -2 | 0.8 | 20 | 40
O=C(C[n+]1cccc(O)c1)NCc1ccc(Cl)cc1 | -9 | -3 | nt | nt | nt | nt
Cc1cc(C)nc(NC(=O)c2ccc(Cl)cc2[N+](=O)[O-])c1 | 0 | -8 | 7 | 1 | 1 | nt
Oc1ccc(-c2cn3c(n2)SCC3)cc1O | 63* | 5 | 24 | 0.5 | 52* | 89* | Diaphorase 10uM=21;Diaphorase 30uM=19
COc1ccccc1-n1nnnc1SCC(=O)NC1CCCCC1 | 5 | -2 | nt | nt | nt | nt
Nc1nc2ccccc2n1/N=C/c1cccnc1 | 19 | -5 | nt | nt | nt | nt
S=c1[nH]nc(-c2ccc3ccccc3n2)n1-c1ccccc1Cl | 63* | 1 | 25 | 0.9 | 14 | 48

Screening data (PubChem BioAssay)
